Measured values: ChEMBL document CHEMBL1154849, “Bafilomycins produced in culture by Streptomyces spp. isolated from marine habitats are potent inhibitors of autophagy” (2010)
The source made the active and inactive calls. No cut-off for these calls is given here.

Tests used:
Format in all cases: functional, cell-based
MCF7 [1] = experiment: Induction of autophagosome accumulation in human MCF7 cells expressing EGFP-LC3 assessed as punctate EGFP-LC3 level at => 100 nM after 4 hrs by automated microscopy relative to control
MCF7 [2] = experiment: […] in human MCF7 cells expressing EGFP-LC3 assessed as EGFP levels at 100 nM after 4 hrs by Western blotting relative to control
Outline: (§1)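 MCF-7 cells expressing EGFP-LC3 were exposed for 4 h to compounds alone or in combinations. Free EGFP band formation, a readout of EGFP-LC3 degradation, was followed by Western blot with anti-GFP antibody.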

MCF7 [3] = experiment: Inhibition of rapamycin-induced autophagy in human MCF7 cells expressing EGFP-LC3 assessed as decrease in EGFP levels at 100 nM after 4 hrs by Western blotting relative to control; outline: as §1
MCF7 [4] = experiment: Induction of autophagosome accumulation in human MCF7 cells expressing EGFP-LC3 assessed as punctate EGFP-LC3 level at => 10 nM after 4 hrs by automated microscopy relative to control
MCF7 [5] = experiment: Induction of autophagosome accumulation in human MCF7 cells expressing EGFP-LC3 assessed as punctate EGFP-LC3 level at => 1 nM after 4 hrs by automated microscopy relative to control
MCF7 [6] = experiment: […] in human MCF7 cells expressing EGFP-LC3 assessed as EGFP levels at 30 nM after 4 hrs by Western blotting relative to control
MCF7 [7] = experiment: Induction of autophagosome accumulation in human MCF7 cells expressing EGFP-LC3 assessed as punctate EGFP-LC3 level at 0.3 nM after 4 hrs by automated microscopy relative to control

For `CO/C1=C\C(C)=C\[C@@H](C)[C@@H](O)[C@@H](C)C/C(C)=C/C=C/[C@H](OC)[C@@H]([C@@H](C)/C=C(\C)C2=C[C@@H](OC)[C@H](C)[C@@H](C(C)C)O2)OC1=O`, the Activity (MCF7 [1]) was “Active”, the Activity (MCF7 [2]) was “Active” and the Activity (MCF7 [3]) was “inactive”.

For `CO[C@H]1/C=C/C=C(\C)C[C@H](C)[C@H](O)[C@H](C)/C=C(C)/C=C(\C)C(=O)O[C@@H]1[C@@H](C)[C@@H](O)[C@H](C)C(=O)/C=C/[C@H](C)[C@H](O)C(C)C`, the Activity (MCF7 [4]) was “Active”, the Activity (MCF7 [2]) was “inactive” and the Activity (MCF7 [3]) was “Active”.

In the case of `CO/C1=C\C(C)=C\[C@@H](C)[C@@H](O)[C@@H](C)C/C(C)=C/C=C/[C@H](OC)[C@@H]([C@@H](C)[C@@H](O)[C@H](C)[C@@]2(O)C[C@@H](OC(=O)/C=C/C(=O)NC3=C(O)CCC3=O)[C@H](C)[C@@H](C(C)C)O2)OC1=O`, the Activity (MCF7 [5]) is reported as “Active”, the Activity (MCF7 [2]) is reported as “inactive” and the Activity (MCF7 [3]) is reported as “Active”.

In the case of `CO/C1=C\C(C)=C\[C@@H](C)[C@@H](O)[C@@H](C)C/C(C)=C/C=C/[C@H](OC)[C@@H]([C@@H](C)[C@@H](O)[C@H](C)[C@@]2(O)C[C@@H](O)[C@H](C)[C@@H](C(C)C)O2)OC1=O`, the Activity (MCF7 [5]) is reported as “Active”, the Activity (MCF7 [2]) is reported as “inactive” and the Activity (MCF7 [3]) is reported as “Active”.

`CO[C@H]1C[C@@H]2CC[C@@H](C)[C@@](O)(O2)C(=O)C(=O)N2CCCC[C@H]2C(=O)O[C@H]([C@H](C)C[C@@H]2CC[C@@H](O)[C@H](OC)C2)CC(=O)[C@H](C)/C=C(\C)[C@@H](O)[C@@H](OC)C(=O)[C@H](C)C[C@H](C)/C=C/C=C/C=C/1C` was tested, and the Activity (MCF7 [6]) was “Active”.

With `CO/C1=C\C(C)=C\[C@@H](C)[C@@H](O)[C@@H](C)C/C(C)=C/C=C/[C@H](OC)[C@@H]([C@@H](C)[C@@H](O)[C@H](C)[C@@]2(O)C[C@@H](OC)[C@H](C)[C@@H](C(C)C)O2)OC1=O` [BAFILOMYCIN G] the Activity (MCF7 [7]) was “Active”, the Activity (MCF7 [2]) was “inactive” and the Activity (MCF7 [3]) was “Active”.

For `CO[C@H]1/C=C/C=C(\C)C[C@H](C)[C@H](O)[C@H](C)/C=C(C)/C=C(\C)C(=O)O[C@@H]1[C@@H](C)[C@@H](O)[C@H](C)[C@@]1(OC)C[C@@H](OC)[C@H](C)[C@@H](C(C)C)O1`, the Activity (MCF7 [5]) was “Active”, the Activity (MCF7 [2]) was “inactive” and the Activity (MCF7 [3]) was “Active”.

`CO/C1=C\C(C)=C\[C@@H](C)[C@@H](O)[C@@H](C)C/C(C)=C/C=C/[C@H](OC)[C@@H]([C@@H](C)[C@@H](O)[C@H](C)[C@@]2(O)C[C@@H](OC(=O)C[C@@H]3SC[C@@H](C(=O)O)NC3=O)[C@H](C)[C@@H](C(C)C)O2)OC1=O` was tested, and the Activity (MCF7 [4]) was “Active”, the Activity (MCF7 [2]) was “inactive” and the Activity (MCF7 [3]) was “Active”.

With `CO/C1=C\C(C)=C\[C@@H](C)[C@@H](O)[C@@H](C)C/C(C)=C/C=C/[C@H](OC)[C@@H]([C@@H](C)[C@@H](O)[C@H](C)[C@@]2(OC)C[C@@H](OC)[C@H](C)[C@@H](C(C)C)O2)OC1=O` the Activity (MCF7 [4]) was “Active”, the Activity (MCF7 [2]) was “inactive” and the Activity (MCF7 [3]) was “Active”.
